# In ChEMBL document CHEMBL1153606, “Microwave assisted synthesis of new indophenazine 1,3,5-trisubstruted pyrazoline derivatives of benzofuran and their antimicrobial activity” (2009):
# The source made the active and inactive calls. No cut-off for these calls is given here.
# Key:
# Candida albicans = assay: Antifungal activity against Candida albicans after 30 to 72 hrs by agar culture method; type: functional, organism-based
# Outline: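 Agar well assay on C. albicans: compounds at a range of concentrations in DMF were loaded into 6 mm wells. Plates were incubated at 30 °C for 30–72 h. Inhibition zones were read in mm against standard drugs.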
# Streptococcus pyogenes [1] = assay: Antibacterial activity against multidrug-resistant Streptococcus pyogenes after 20 hrs by cylinder and well method; type: functional
# Outline: (§1)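 Agar diffusion assay: organisms grown overnight on 2% agar with 5% sheep blood under 10% CO2. Inocula were diluted in Ringer solution, treated in Todd–Hewitt medium and spread on agar plates. Drug spots were applied, with about 5 × 10^3 CFU/spot. Plates were held at 37 °C for 20 h. Inhibition zones were read in mm against standard drugs and vehicle.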
# Streptococcus pyogenes [2] = assay: Antibacterial activity against multidrug-resistant Streptococcus pyogenes after 24 hrs by broth microdilution method; type: functional
# Outline: (§2)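 MIC was determined in Mueller–Hinton broth.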
# Staphylococcus aureus [3] = assay: Antibacterial activity against multidrug-resistant Staphylococcus aureus after 24 hrs by broth microdilution method; type: functional; outline: as §2
# Staphylococcus aureus [4] = assay: Antibacterial activity against multidrug-resistant Staphylococcus aureus after 20 hrs by cylinder and well method; type: functional; outline: as §1
# [5] = test system: Salmonella enterica subsp. enterica; assay: Antibacterial activity against multidrug-resistant Salmonella typhi after 24 hrs by broth microdilution method; type: functional, Salmonella enterica subsp. enterica serovar Typhi; outline: as §2
# [6] = test system: Salmonella enterica subsp. enterica; assay: Antibacterial activity against multidrug-resistant Salmonella typhi after 20 hrs by cylinder and well method; type: functional, Salmonella enterica subsp. enterica serovar Typhi; outline: as §1
# Streptococcus agalactiae [7] = assay: Antibacterial activity against multidrug-resistant Streptococcus agalactiae after 24 hrs by broth microdilution method; type: functional; outline: as §2
# Streptococcus agalactiae [8] = assay: Antibacterial activity against multidrug-resistant Streptococcus agalactiae after 20 hrs by cylinder and well method; type: functional; outline: as §1
# Streptococcus pneumoniae [9] = assay: Antibacterial activity against multidrug-resistant Streptococcus pneumoniae after 20 hrs by cylinder and well method; type: functional; outline: as §1
# Streptococcus pneumoniae [10] = assay: Antibacterial activity against multidrug-resistant Streptococcus pneumoniae after 24 hrs by broth microdilution method; type: functional; outline: as §2
# Pseudomonas aeruginosa [11] = assay: Antibacterial activity against multidrug-resistant Pseudomonas aeruginosa after 24 hrs by broth microdilution method; type: functional; outline: as §2
# Pseudomonas aeruginosa [12] = assay: Antibacterial activity against multidrug-resistant Pseudomonas aeruginosa after 20 hrs by cylinder and well method; type: functional; outline: as §1
# Escherichia coli [13] = assay: Antibacterial activity against multidrug-resistant Escherichia coli after 20 hrs by cylinder and well method; type: functional; outline: as §1
# Escherichia coli [14] = assay: Antibacterial activity against multidrug-resistant Escherichia coli broth after 24 hrs by broth microdilution method; type: functional; outline: as §2
Compound,Activity (Candida albicans),inhibition zone (IZ) (Streptococcus pyogenes [1]) [mm],MIC (Streptococcus pyogenes [2]) [µg/mL],MIC (Staphylococcus aureus [3]) [µg/mL],inhibition zone (IZ) (Staphylococcus aureus [4]) [mm],MIC [5] [µg/mL],inhibition zone (IZ) [6] [mm],MIC (Streptococcus agalactiae [7]) [µg/mL],inhibition zone (IZ) (Streptococcus agalactiae [8]) [mm],inhibition zone (IZ) (Streptococcus pneumoniae [9]) [mm],MIC (Streptococcus pneumoniae [10]) [µg/mL],MIC (Pseudomonas aeruginosa [11]) [µg/mL],inhibition zone (IZ) (Pseudomonas aeruginosa [12]) [mm],inhibition zone (IZ) (Escherichia coli [13]) [mm],MIC (Escherichia coli [14]) [µg/mL]
O=C(Cn1c2ccccc2c2nc3ccccc3nc21)N1N=C(c2cc3ccccc3o2)CC1c1ccco1 (stereo not drawn),inactive,8,30,10.5,10,16.5,9,26.5,10,14,5.6,21,8,10,15
COc1ccc(C2CC(c3cc4ccccc4o3)=NN2C(=O)Cn2c3ccccc3c3nc4ccccc4nc32)c(O)c1 (stereo not drawn),inactive,14,26,9,13,14.5,11,28,11,16,5,18.5,10,11,13.5
O=C(O)c1ccccc1C1CC(c2cc3ccccc3o2)=NN1C(=O)Cn1c2ccccc2c2nc3ccccc3nc21 (stereo not drawn),inactive,10,30.5,8.5,12,15,8,24,10,12,10.5,6.5,14,11,13
O=C(Cn1c2ccccc2c2nc3ccccc3nc21)N1N=C(c2cc3ccccc3o2)CC1c1cccc([N+](=O)[O-])c1 (stereo not drawn),inactive,12,28,12.5,9,13,10,26,12,14,8,5.5,16,13,10.5
O=C(Cn1c2ccccc2c2nc3ccccc3nc21)N1N=C(c2cc3ccccc3o2)CC1c1ccc(O)cc1 (stereo not drawn),inactive,15,20.5,6.5,14,19.5,8,32.5,8,12,8.5,26,8,10,14
O=C(Cn1c2ccccc2c2nc3ccccc3nc21)N1N=C(c2cc3ccccc3o2)CC1c1ccc(Cl)cc1 (stereo not drawn),inactive,14,22,16.5,8,16,10,28,10,15,5.5,16.5,10,7,22.5
CN(C)c1ccc(C2CC(c3cc4ccccc4o3)=NN2C(=O)Cn2c3ccccc3c3nc4ccccc4nc32)cc1 (stereo not drawn),inactive,9,25.5,7,14,9.5,10,36.5,7,13,9,14,11,10,13.5
CCn1cc(C(=O)O)c(=O)c2cc(F)c(N3CCNCC3)cc21 [NORFLOXACIN],,30,2.6,1.5,28,20.2,24,22,32,22,0.12,1.8,28,20,1.3
O=C(Cn1c2ccccc2c2nc3ccccc3nc21)N1N=C(c2cc3ccccc3o2)CC1/C=C/c1ccccc1 (stereo not drawn),inactive,10,26.5,4.5,14,14.5,10,22.5,9,12,10,18.5,10,8,20.5
O=C(Cn1c2ccccc2c2nc3ccccc3nc21)N1N=C(c2cc3ccccc3o2)CC1c1ccccc1 (stereo not drawn),inactive,12,28.5,2.5,16,17,8,28.5,8,20,2,15.5,11,14,8
O=C(Cn1c2ccccc2c2nc3ccccc3nc21)N1N=C(c2cc3ccccc3o2)CC1c1ccccc1Cl (stereo not drawn),inactive,12,25,10,11,15,9,30,10,14,7,17.5,9,8,21.5
COc1ccccc1C1CC(c2cc3ccccc3o2)=NN1C(=O)Cn1c2ccccc2c2nc3ccccc3nc21 (stereo not drawn),inactive,15,22.5,7.5,11,15.5,7,25,9,10,11.5,14.5,12,9,16.5
COc1ccc(C2CC(c3cc4ccccc4o3)=NN2C(=O)Cn2c3ccccc3c3nc4ccccc4nc32)cc1 (stereo not drawn),inactive,14,23.5,8,12,12,11,19,14,16,4.5,12.5,13,17,5
O=C(Cn1c2ccccc2c2nc3ccccc3nc21)N1N=C(c2cc3ccccc3o2)CC1c1ccccc1O (stereo not drawn),inactive,10,26,6,13,8.5,13,22,11,12,9.5,3.5,15,18,1
O=C(Cn1c2ccccc2c2nc3ccccc3nc21)N1N=C(c2cc3ccccc3o2)CC1c1ccccc1[N+](=O)[O-] (stereo not drawn),inactive,10,24,9.5,12,14.5,10,22,12,13,8.5,10.5,12,16,5.5
C[C@@H]1CN(c2c(F)c(N)c3c(=O)c(C(=O)O)cn(C4CC4)c3c2F)C[C@H](C)N1 [SPARFLOXACIN],,38,15,0.25,36,0.5,34,12,38,34,0.04,4.6,33,30,0.26
